One may read the IC50 as the concentration that gives 50% inhibition. The term half-life denotes the time in which the quantity being followed falls by half.

The nature of data set [1]: Solubility in deionized water.
Data set [2] deals with skin lesions (basal cell carcinomas) of Krt6a-cre: Ptch1^neo/neo mice. Put plainly: Topical treatment of basal cell carcinomas, tumor area by HE/ImageJ. Type of data set: in vivo, mouse.
The test system of data set [3] is Hh target genes in skin of Krt6a-cre: Ptch1^neo/neo mice. Put plainly: Hh target gene expression in treated skin. Type of data set: in vivo, mouse. The conditions noted are these: Figure 5C. The method in brief:
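Tumour-bearing transgenic mice received test compound in 70% ethanol, applied topically to the abdominal skin daily for 21 days; 70% ethanol on the mid-belly served as control. Skin halves were frozen at –80°C. TRIzol total RNA (1 µg) was reverse-transcribed. Gene-specific probes were used for qPCR, with triplicate CT values analysed by the comparative CT method, normalised to 18S RNA and expressed relative to a calibrator.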

The subject of data set [4] is Hh signaling-dependent motor neuron differentiation (E14Tg2a.4 embryonic stem cells). Type of data set: cell-based, mouse. The method in brief:
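Mouse E14Tg2a.4 ES cells seeded at 5 × 10^5 cells/mL in ES medium without LIF on ultra-low-adhesion plates for 2 days to form embryoid bodies. Motor neurons induced with retinoic acid 100 nmol/L plus purmorphamine 2.5 µmol/L for 5–7 days, with test compound in the induction medium. Read-outs: Hb9 immunofluorescence, and real-time PCR of Hip, FoxA2, Olig2 and Hb9.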

The nature of data set [5]: Plasma half-life from mouse blood samples. Type of data set: in vivo. Particulars: intraperitoneal.

Regarding “3-Keto-N- (aminoethyl-aminocaproyl-dihydro-cinnamoyl) (KAAD)-Cyc [KAAD-Cyc]”, the Solubility in water entry in data set [1] is “not water soluble”. In addition, in data set [2] (KAAD-Cyc (1 µmol/L topical per methods), data not shown), the “Reduction of tumor area” value was “more than half”.

`CC1=C2C[C@H]3[C@@H](CC=C4C[C@@H](O)CC[C@@]43C)[C@@H]2CC[C@]12O[C@@H]1C[C@H](C)CN[C@H]1[C@H]2C` [Cyc, Cyclopamine]: in data set [3], the “Hedgehog target gene expression (HIP and Ptch1), RT-PCR” value is “little effects”. For the same compound, in data set [4] (Mus musculus, Neuron, read-out: IC50, inhibitory activity for Hh signaling-dependent motor neuron differentiation), the IC50 amounted to 300 nM. Further, in data set [4] (compound at 50 nmol/L), the “Effect on motor neuron differentiation / expression of differentiation markers” value is given as “no significant effects”. The same compound showed a half-life in data set [5] of 1 to 4 h. In addition, the “Maximum reduction in tumor area” value in data set [2] (Cyc treatment group, topical daily for 21 days) is reported as “less than 5%”.

Values taken from article PMC4013422 (Chinese Journal of Cancer, 2011).
